Key:
[1] = target: Sigma non-opioid intracellular receptor 1 (Rattus norvegicus, UniProt Q9R0C9); assay: Inhibition of [3H]NANM binding to sigma receptor obtained from tissue homogenate preparation of fresh whole rat brain minus cerebellum; type: tissue-based
Method in brief: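 Radioligand displacement in homogenate of fresh whole rat brain minus cerebellum. The PCP site was labelled with [3H]TCP and the sigma site with [3H]NANM. IC50 values were read from inhibition curves and converted to Ki with the Cheng-Prusoff equation. Experiments were run in triplicate and reported as mean ± standard deviation of three experiments.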

[2] = Inhibition of [3H]-TCP binding to PCP receptor obtained from tissue homogenate preparation of fresh whole rat brain minus cerebellum

Sequence of Sigma non-opioid intracellular receptor 1 (Q9R0C9 whole entry): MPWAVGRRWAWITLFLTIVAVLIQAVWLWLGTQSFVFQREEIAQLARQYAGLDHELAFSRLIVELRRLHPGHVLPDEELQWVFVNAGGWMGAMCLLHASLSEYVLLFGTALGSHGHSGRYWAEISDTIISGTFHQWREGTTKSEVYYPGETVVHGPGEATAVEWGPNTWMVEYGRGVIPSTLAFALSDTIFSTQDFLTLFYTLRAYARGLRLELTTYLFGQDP

Compound	IC50 [1] [nM]	IC50 [2] [nM]
c1ccc2c(c1)C1CCCCC21N1CCCCC1 (stereo not given)	330	–
c1ccc2c(c1)C1CCC2(N2CCCCC2)CC1	319	–
O=C(OCCN1CCOCC1)C1(c2ccccc2)CCCCC1	44	–
c1ccc2c(c1)C1CCC2(N2CCCCC2)C1 (stereo not given)	365	–
c1ccc(C2(N3CCCCC3)CCCCC2)cc1 [PHENCYCLIDINE]	–	91

— ChEMBL document CHEMBL1131468, “Rigid phencyclidine analogues. Binding to the phencyclidine and sigma 1 receptors” (J Med Chem, 1998)
